The source made the active and inactive calls. No cut-off for these calls is given here.
Key:
Gerbillinae [1] = experiment: Inhibition of PGE2-induced colon smooth muscle contraction in gerbil at […] pretreated for 30 seconds followed by PGE2-challenge measured after 90 seconds; format: functional
Summary of the method: (§1)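 Isolated colon smooth muscle from male gerbils in a chamber (Holton method). Compound is introduced at the stated level per 15 mL; 30 s later 40 ng PGE2 is added. Antagonism is read as % inhibition of the PGE2 response.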

Hamster [2] = experiment: Interruption of pregnancy in hamster at 1 mg, sc administered on day 3 of pregnancy; format: functional, organism-based; conditions: Cricetinae
Summary of the method: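 Pregnant hamsters, ten per compound. A single 1 mg per animal dose is given subcutaneously in ethanol on day 3 of pregnancy, and interruption of pregnancy is scored (modified Giannina method).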

Cricetinae = experiment: Induction of uterus contraction in hamster at 20 ug; format: functional, tissue-based
Summary of the method: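 Isolated hamster uterine strip in vitro, Holton method; compound added at 20 µg and scored for oxytocin-like contractile activity.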

[3] = (§2) Inhibition of PGE2-induced colon smooth muscle contraction in gerbil at 125 ug/15 ml pretreated for 30 seconds followed by PGE2-challenge measured after 90 seconds relative to control; format: functional, Gerbillinae; summary of the method: as §1
[4] = (§3) Inhibition of PGE2-induced colon smooth muscle contraction in gerbil at 80 ug/15 ml pretreated for 30 seconds followed by PGE2-challenge measured after 90 seconds relative to control; format: functional, Gerbillinae; summary of the method: as §1
[5] = (§4) Inhibition of PGE2-induced colon smooth muscle contraction in gerbil at 20 ug/15 ml pretreated for 30 seconds followed by PGE2-challenge measured after 90 seconds relative to control; format: functional, Gerbillinae; summary of the method: as §1
[6] = (§5) Inhibition of PGE2-induced colon smooth muscle contraction in gerbil at 40 ug/15 ml pretreated for 30 seconds followed by PGE2-challenge measured after 90 seconds relative to control; format: functional, Gerbillinae; summary of the method: as §1
Gerbillinae [7] = experiment: as §2; format: functional; summary of the method: as §1
Gerbillinae [8] = experiment: as §3; format: functional; summary of the method: as §1
Gerbillinae [9] = experiment: as §4; format: functional; summary of the method: as §1
Gerbillinae [10] = experiment: as §5; format: functional; summary of the method: as §1
Hamster [11] = experiment: Interruption of pregnancy in hamster at 12.5 ug, sc administered on day 3 of pregnancy relative to control; format: functional, Cricetinae

CCCCC[C@@](C)(O)/C=C/[C@H]1COC(=O)[C@@H]1CCCCCCC(=O)OC (racemic)
inhibition (Gerbillinae [1]): inactive | Activity (Hamster [2]): inactive | Activity (Cricetinae): inactive

CCCCC[C@H](O)/C=C/[C@@H](CO)[C@H](CO)CCCCCCC(=O)OC
inhibition (INH) [3]: 41% | inhibition (INH) [4]: 26% | inhibition (INH) [5]: 0% | Activity (Hamster [2]): inactive | Activity (Cricetinae): inactive | inhibition (INH) [6]: 14%

CCCCC[C@@H](O)/C=C/[C@@H](CO)[C@H](CO)CCCCCCC(=O)OC
inhibition (Gerbillinae [7]): inactive | inhibition (Gerbillinae [8]): inactive | inhibition (Gerbillinae [9]): inactive | Activity (Hamster [2]): inactive | Activity (Cricetinae): inactive | inhibition (Gerbillinae [10]): inactive

CCCCC[C@H](O)/C=C/[C@H]1COC(=O)[C@@H]1CCCCCCC(=O)OC (racemic)
Activity (Hamster [2]): inactive | Activity (Cricetinae): inactive

CCCCC[C@](C)(O)/C=C/[C@H]1COC(=O)[C@@H]1CCCCCCC(=O)OC (racemic)
inhibition (Gerbillinae [1]): inactive | Activity (Hamster [2]): inactive | Activity (Cricetinae): inactive

CCCCC[C@@H](O)/C=C/[C@H]1COC(=O)[C@@H]1CCCCCCC(=O)OC (single isomer, unassigned)
Activity (Hamster [2]): inactive | Activity (Cricetinae): inactive

CCCCC[C@H](O)/C=C/[C@@H]1[C@@H](C/C=C\CCCC(=O)O)[C@@H](O)C[C@H]1O [DINOPROST]
Activity (Hamster [11]): 100%
